Experimental data as given in ChEMBL document CHEMBL1800068 (J Med Chem, 2011).
Activity calls are given as the source filed them. The rule behind the calls is not given here.

What was measured:
[1] = biological target: T1, Retinol-binding protein 4 (Homo sapiens, UniProt P02753); assay: Binding affinity to His-tagged recombinant human sRBP expressed in Escherichia coli BL21(DE3) assessed as disruption of sRBP-TTR protein interaction after 1 hr by SDS-PAGE and silver staining method
How it was run: (§1)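 Compound was 100 μM, or 1, 10, 20, 50 and 100 μM for dose–response. Control was 10 μM ROH with no compound. Released free sRBP in the flow-through was analysed by SDS-PAGE; each run done at least three times.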

[2] = biological target: T1, Retinol-binding protein 4; assay: Binding affinity to His-tagged recombinant human sRBP expressed in Escherichia coli BL21(DE3) assessed as disruption of sRBP-TTR protein interaction at 1 to 100 uM after 1 hr by SDS-PAGE and silver staining method; how it was run: as §1
[3] = biological target: T1, Retinol-binding protein 4; assay: Binding affinity to immobilized His-tagged recombinant human sRBP assessed as inhibition of sRBP and detergent treated HEK293 membrane interaction at 10 uM after 1 hr by surface plasmon resonance assay
[4] = biological target: T1, Retinol-binding protein 4; assay: Antagonist activity at His-tagged recombinant human sRBP […] assessed as disruption of ROH-sRBP-TTR protein interaction after 2 hr by TR-FRET assay; format: functional
How it was run: (§2)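 Apo His-sRBP (P. pastoris-expressed), 5 nM, with 100 nM biotinylated native TTR, 100 nM streptavidin-APC and 1 nM europium anti-His antibody. Inhibitor held at 10 μM while ROH was titrated, in 20 mM Tris-HCl pH 7.4, 150 mM NaCl, 1 mM EDTA, 0.01% BSA, 0.02% Tween 20.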

[5] = biological target: T1, Retinol-binding protein 4; assay: Antagonist activity at His-tagged recombinant human sRBP […] assessed as disruption of ROH-sRBP-TTR protein interaction after 2 hr by TR-FRET assay relative to control; format: functional; how it was run: as §2
[6] = biological target: T1, Retinol-binding protein 4; assay: Binding affinity to His-tagged recombinant human sRBP expressed in Pichia pastoris assessed as apparent dissociation constant after 5 mins by fluorescence spectrophotometric analysis; conditions: read-out: Kd(app)
[7] = biological target: T1, Retinol-binding protein 4; assay: Antagonist activity at His-tagged recombinant human sRBP expressed in Escherichia coli BL21(DE3) assessed as disruption of sRBP-TTR protein interaction after 2 hr by surface plasmon resonance assay; format: functional
How it was run: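 SPR run at 25 °C on a Ni-NTA chip in HBS with 50 μM EDTA at 10 μL/min. Nickel activation, 5 min capture of 200 nM His-sRBP, 1 min compound pulse, then 5 min injection of 1 μM native untagged TTR preincubated with compound at 10 μM. Reference-surface corrected; regenerated with 0.3 mM EDTA; repeated three to five times.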

[8] = biological target: T1, Retinol-binding protein 4; assay: Binding affinity to His-tagged recombinant human sRBP expressed in Escherichia coli BL21(DE3) assessed as disruption of sRBP-TTR protein interaction at 100 uM after 1 hr by SDS-PAGE and silver staining method relative to 10 uM ROH; how it was run: as §1

| Structure (SMILES) | Activity [1] | Activity [2] | further results |
| --- | --- | --- | --- |
| CC1=C(/C=C/C(C)=C/C=C/C(C)=C/C(=O)N2CCC(O)CC2)C(C)(C)CCC1 | Active |  |  |
| CC(C)CCC(=O)Nc1ccc(O)cc1 |  | inactive |  |
| CC1=C(/C=C/C(C)=C/C=C/C(C)=C/C(=O)N2CCC(O)(c3ccccc3)CC2)C(C)(C)CCC1 | Active |  |  |
| CC1=C(/C=C/C(C)=C/C=C/C(C)=C/C(=O)NCc2cccnc2)C(C)(C)CCC1 | Active |  |  |
| O=C(CCc1ccccc1)Nc1ccc(O)cc1 |  | inactive |  |
| COCCC(=O)Nc1ccc(O)cc1 |  | inactive |  |
| CC1=C(/C=C/C(C)=C/C=C/C(C)=C/C(=O)Nc2ccc(OCC(=O)NCCO)cc2)C(C)(C)CCC1 | Active |  |  |
| CC1=C(/C=C/C(C)=C/C=C/C(C)=C/C(=O)Nc2ccc(N(C)C)cc2)C(C)(C)CCC1 | Dose-dependent effect |  | Activity [3]: Active; EC50 [4]: 0.954 µM; Ratio EC50 [5]: 15; Kd [6]: 0.098 µM |
| CC1=C(/C=C/C(C)=C/C=C/C(C)=C/C(=O)NCc2ccc(Oc3ccccc3)cc2)C(C)(C)CCC1 | Active |  |  |
| CC1=C(/C=C/C(C)=C/C=C/C(C)=C/C(=O)NCc2ccc(Cl)cc2)C(C)(C)CCC1 | Active |  |  |
| CC1=C(/C=C/C(C)=C/C=C/C(C)=C/C(=O)NC2CC2)C(C)(C)CCC1 | Active |  |  |
| CC1=C(/C=C/C(C)=C/C=C/C(C)=C/C(=O)N2CCCOCC2)C(C)(C)CCC1 | Active |  |  |
| COC(=O)COc1ccc(NC(=O)/C=C(C)/C=C/C=C(C)/C=C/C2=C(C)CCCC2(C)C)cc1 | Active |  | Activity [3]: Active; EC50 [4]: 1.26 µM; Activity [7]: inactive; Ratio EC50 [5]: 15; Kd [6]: 0.131 µM |
| CC1=C(/C=C/C(C)=C/C=C/C(C)=C/C(=O)N2CCC3CCCCC3C2)C(C)(C)CCC1 (stereo not drawn) | Active |  |  |
| COc1cc(NC(=O)/C=C(C)/C=C/C=C(C)/C=C/C2=C(C)CCCC2(C)C)cc(OC)c1OC | Active |  |  |
| CC1=C(/C=C/C(C)=C/C=C/C(C)=C/C(=O)NCc2ccccc2)C(C)(C)CCC1 | Active |  |  |
| CC1=C(/C=C/C(C)=C/C=C/C(C)=C/C(=O)N2CCOCC2)C(C)(C)CCC1 | Active |  | Activity [3]: Active; EC50 [4]: 0.154 µM; Ratio EC50 [5]: 2; Kd [6]: 0.227 µM |
| COc1ccc(CC(=O)Nc2ccc(O)cc2)cc1 |  | inactive |  |
| O=C(CCCCc1ccccc1)Nc1ccc(O)cc1 |  | inactive |  |
| O=C(Cc1ccccc1)Nc1ccc(O)cc1 |  | inactive |  |
| CC1=C(/C=C/C(C)=C/C=C/C(C)=C/C(=O)Nc2ccccc2)C(C)(C)CCC1 | Active |  |  |
| CC1=C(/C=C/C(C)=C/C=C/C(C)=C/C(=O)Nc2ccc3c(c2)OCO3)C(C)(C)CCC1 | Active |  |  |
| O=C(CCCCCc1ccccc1)Nc1ccc(O)cc1 |  | inactive |  |

| Structure (SMILES) | Activity [1] | Activity [2] | further results |
| --- | --- | --- | --- |
| COc1ccc(CCCC(=O)Nc2ccc(O)cc2)cc1 |  | inactive |  |
| CC1=C(/C=C/C(C)=C/C=C/C(C)=C/C(=O)Nc2ccc(OCC(=O)O)cc2)C(C)(C)CCC1 | Active |  |  |
| CC1=C(/C=C/C(C)=C/C=C/C(C)=C/C(=O)NCC(O)CO)C(C)(C)CCC1 (stereo not drawn) | Active |  | Activity [3]: Active; EC50 [4]: 0.171 µM; Ratio EC50 [5]: 2; Kd [6]: 0.178 µM |
| COc1cccc(NC(=O)/C=C(C)/C=C/C=C(C)/C=C/C2=C(C)CCCC2(C)C)c1 | Active |  |  |
| CC1=C(/C=C/C(C)=C/C=C/C(C)=C/C(=O)N2CCC(CCO)CC2)C(C)(C)CCC1 | Active |  |  |
| COc1cccc(CNC(=O)/C=C(C)/C=C/C=C(C)/C=C/C2=C(C)CCCC2(C)C)c1 | Active |  |  |
| CC1=C(/C=C/C(C)=C/C=C/C(C)=C/C(=O)N2CCN(c3ccc(C)cc3)CC2)C(C)(C)CCC1 | Active |  |  |
| CCOc1ccc(NC(=O)/C=C(C)/C=C/C=C(C)/C=C/C2=C(C)CCCC2(C)C)cc1 | Active |  |  |
| COCCOc1ccc(NC(=O)/C=C(C)/C=C/C=C(C)/C=C/C2=C(C)CCCC2(C)C)cc1 | Active |  |  |
| CC(C)c1ccc(CCCC(=O)Nc2ccc(O)cc2)cc1 |  | inactive |  |
| CC1=C(/C=C/C(C)=C/C=C/C(C)=C/C(=O)NCCCOc2ccccc2)C(C)(C)CCC1 | Active |  |  |
| CCOC(=O)CNC(=O)/C=C(C)/C=C/C=C(C)/C=C/C1=C(C)CCCC1(C)C | Active |  |  |
| CC1=C(/C=C/C(C)=C/C=C/C(C)=C/C(=O)N2CCCCCC2)C(C)(C)CCC1 | Active |  |  |
| CC(CCCC(C)CC(=O)Nc1ccc(O)cc1)CCC1C(C)CCCC1(C)C (stereo not drawn) | Active |  |  |
| CC1=C(/C=C/C(C)=C/C=C/C(C)=C/C(=O)NCCO)C(C)(C)CCC1 | Active |  | Activity [3]: Active; EC50 [4]: 0.145 µM; Ratio EC50 [5]: 2; Kd [6]: 0.214 µM |
| CC(C)=CCC/C(C)=C/C(=O)Nc1ccc(O)cc1 |  | inactive |  |
| CC1=C(/C=C/C(C)=C/C=C/C(C)=C/C(=O)N2CCCC3CCCCC32)C(C)(C)CCC1 (stereo not drawn) | Active |  |  |
| CC1=C(/C=C/C(C)=C/C=C/C(C)=C/C(=O)N2CCC(F)(F)CC2)C(C)(C)CCC1 | Active |  |  |
| COc1ccc(CCC(=O)Nc2ccc(O)cc2)cc1 |  | inactive |  |
| CC1=C(/C=C/C(C)=C/C=C/C(C)=C/C(=O)Nc2ccc(OCC(=O)N(C)C)cc2)C(C)(C)CCC1 | Active |  |  |
| CC(C)(C)CC(=O)Nc1ccc(O)cc1 |  | inactive |  |
| CC1=C(/C=C/C(C)=C/C=C/C(C)=C/C(=O)NCC2CC2)C(C)(C)CCC1 | Active |  |  |
| CC1=C(/C=C/C(C)=C/C=C/C(C)=C/C(=O)Nc2ccc(O)cc2)C(C)(C)CCC1 |  |  | fold change (FC) [8]: 3; Activity [3]: inactive; Activity [7]: Active |

| Structure (SMILES) | Activity [1] | Activity [2] | further results |
| --- | --- | --- | --- |
| C=CC(=O)Nc1ccc(O)cc1 |  | inactive |  |
| O=C(CCCc1ccccc1)Nc1ccc(O)cc1 |  | inactive |  |
| CC(C)CCCC(=O)Nc1ccc(O)cc1 |  | inactive |  |
| COCCOCC(=O)Nc1ccc(O)cc1 |  | inactive |  |
| CC1=C(/C=C/C(C)=C/C=C/C(C)=C/C(=O)N2CCCCC2)C(C)(C)CCC1 | Active |  |  |
| CC1=C(/C=C/C(C)=C/C=C/C(C)=C/C(=O)N2CCC(F)CC2)C(C)(C)CCC1 | Active |  |  |
| CC1=C(/C=C/C(C)=C/C=C/C(C)=C/C(=O)N2CCC(Cc3ccccc3)CC2)C(C)(C)CCC1 | Active |  |  |
| CC1=C(/C=C/C(C)=C/C=C/C(C)=C/C(=O)NCCC(C)(C)C)C(C)(C)CCC1 | Active |  |  |
| CC1=C(/C=C/C(C)=C/C=C/C(C)=C/C(=O)Nc2ccc(OCC(=O)N3CCCCC3)cc2)C(C)(C)CCC1 | Active |  |  |
| CC1=C(/C=C/C(C)=C/C=C/C(C)=C/C(=O)NCc2ccc3c(c2)OCO3)C(C)(C)CCC1 | Active |  |  |
| CC1=C(/C=C/C(C)=C/C=C/C(C)=C/C(=O)N2CCS(=O)(=O)CC2)C(C)(C)CCC1 | Active |  |  |
| CC(C)CC(=O)Nc1ccc(O)cc1 |  | inactive |  |
| COc1ccccc1CNC(=O)/C=C(C)/C=C/C=C(C)/C=C/C1=C(C)CCCC1(C)C | Active |  |  |
| CC1=C(/C=C/C(C)=C/C=C/C(C)=C/C(=O)NC2CCCCC2)C(C)(C)CCC1 | Active |  |  |
| CC(C)c1ccc(CCC(=O)Nc2ccc(O)cc2)cc1 |  | inactive |  |
| CC(C)(C)C(=O)Nc1ccc(O)cc1 |  | inactive |  |
| CC(C)=CC(=O)Nc1ccc(O)cc1 |  | inactive |  |
| CC1=C(/C=C/C(C)=C/C=C/C(C)=C\C(=O)Nc2ccc(O)cc2)C(C)(C)CCC1 | Active |  | Activity [3]: Active |
| CCCCC(=O)Nc1ccc(O)cc1 |  | inactive |  |
| COc1ccc(NC(=O)/C=C(C)/C=C/C=C(C)/C=C/C2=C(C)CCCC2(C)C)cc1 | Active |  |  |
| COc1ccc(CNC(=O)/C=C(C)/C=C/C=C(C)/C=C/C2=C(C)CCCC2(C)C)cc1 | Active |  |  |
| CC1=C(/C=C/C(C)=C/C=C/C(C)=C/C(=O)NCc2ccc(F)cc2)C(C)(C)CCC1 | Active |  |  |
| CC1=C(/C=C/C(C)=C/C=C/C(C)=C/C(=O)NCc2ccccn2)C(C)(C)CCC1 | Active |  |  |
